Laboratory results from ChEMBL document CHEMBL3352222, “2-Hexylthio-β,γ-CH2-ATP is an effective and selective NTPDase2 inhibitor” (J Med Chem, 2014).

What was measured:
[1] = biological target: T1, NTPDase1 (ectonucleoside triphosphate diphosphohydrolase 1) (Homo sapiens, UniProt P49961); experiment: Stability assessed as human NTPDase1-mediated compound hydrolysis; format: ADME; conditions: human NTPDase1 enzyme, read-out: Drug degradation
T1 sequence (P49961 whole entry): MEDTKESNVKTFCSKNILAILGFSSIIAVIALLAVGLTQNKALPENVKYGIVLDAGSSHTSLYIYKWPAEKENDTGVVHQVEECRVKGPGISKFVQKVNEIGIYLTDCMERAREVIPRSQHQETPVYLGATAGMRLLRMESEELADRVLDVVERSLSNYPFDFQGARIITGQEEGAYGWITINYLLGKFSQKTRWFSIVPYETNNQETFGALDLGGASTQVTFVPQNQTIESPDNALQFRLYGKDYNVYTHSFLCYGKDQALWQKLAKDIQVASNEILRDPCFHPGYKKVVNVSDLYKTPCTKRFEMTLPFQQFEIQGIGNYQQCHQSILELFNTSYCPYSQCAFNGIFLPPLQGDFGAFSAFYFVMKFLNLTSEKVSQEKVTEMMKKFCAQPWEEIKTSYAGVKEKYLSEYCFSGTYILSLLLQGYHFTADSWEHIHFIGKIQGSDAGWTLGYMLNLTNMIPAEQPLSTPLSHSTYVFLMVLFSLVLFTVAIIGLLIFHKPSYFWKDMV
Summary of the method: (§1)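 Each analogue offered as substrate to recombinant human NTPDase (COS-7 transfected cell protein extracts) at 37 °C, pH 7.4 Ca2+/Tris medium, 15 min; Pi released measured by malachite green at 630 nm; hydrolysis expressed relative to ATP set as 100%; mean ± SD of three independent experiments, each in duplicate.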

[2] = biological target: T2, NTPDase3 (ectonucleoside triphosphate diphosphohydrolase 3) (Homo sapiens, UniProt O75355); experiment: Stability assessed as human NTPDase3-mediated compound hydrolysis; format: ADME; conditions: human NTPDase3 enzyme, read-out: Drug degradation; summary of the method: as §1
T2 sequence (O75355 whole entry): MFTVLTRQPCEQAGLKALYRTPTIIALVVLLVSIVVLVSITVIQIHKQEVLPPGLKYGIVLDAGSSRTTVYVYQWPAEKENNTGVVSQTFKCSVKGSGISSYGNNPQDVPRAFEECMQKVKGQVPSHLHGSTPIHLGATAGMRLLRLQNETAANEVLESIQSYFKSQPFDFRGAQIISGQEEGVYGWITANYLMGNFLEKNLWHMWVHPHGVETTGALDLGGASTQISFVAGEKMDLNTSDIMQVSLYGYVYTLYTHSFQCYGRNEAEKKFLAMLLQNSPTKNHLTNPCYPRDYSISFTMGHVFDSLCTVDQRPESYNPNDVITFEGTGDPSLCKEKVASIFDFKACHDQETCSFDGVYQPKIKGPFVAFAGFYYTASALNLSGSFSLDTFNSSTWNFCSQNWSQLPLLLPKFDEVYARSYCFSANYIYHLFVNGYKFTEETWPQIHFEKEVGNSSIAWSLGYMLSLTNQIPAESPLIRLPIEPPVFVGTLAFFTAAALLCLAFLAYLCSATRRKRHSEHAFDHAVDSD

[3] = biological target: T3, Ectonucleoside triphosphate diphosphohydrolase 2 (Homo sapiens) (UniProt Q9Y5L3); experiment: Inhibition of recombinant human NTPDase2 transfected in COS-7 cells using ATP substrate at 100 uM relative to control; format: cell-based
T3 sequence (whole entry): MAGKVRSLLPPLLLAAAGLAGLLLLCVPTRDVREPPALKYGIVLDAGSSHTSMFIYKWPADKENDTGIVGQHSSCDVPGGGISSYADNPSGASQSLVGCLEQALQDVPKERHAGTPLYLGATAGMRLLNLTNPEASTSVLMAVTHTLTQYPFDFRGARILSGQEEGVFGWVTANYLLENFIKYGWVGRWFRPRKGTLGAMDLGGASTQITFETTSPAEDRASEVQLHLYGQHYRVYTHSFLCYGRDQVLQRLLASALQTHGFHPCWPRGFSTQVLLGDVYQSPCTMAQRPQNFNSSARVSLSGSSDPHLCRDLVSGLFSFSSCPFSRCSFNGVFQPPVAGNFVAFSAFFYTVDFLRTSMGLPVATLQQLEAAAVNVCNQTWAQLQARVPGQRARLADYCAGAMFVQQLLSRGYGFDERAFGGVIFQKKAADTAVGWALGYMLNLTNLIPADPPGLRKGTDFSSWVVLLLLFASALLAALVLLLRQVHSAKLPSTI
Summary of the method: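 Extracts of COS-7 cells expressing human NTPDase2, preincubated 3 min at 37 °C in 5 mM CaCl2/80 mM Tris pH 7.4; ATP and compound both 100 μM; stopped at 15 min with malachite green, Pi at 630 nm; ATP alone set as 100%; mean ± SD of three experiments in triplicate.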

[4] = Stability assessed as human compound hydrolysis; conditions: read-out: Drug degradation
[5] = biological target: T4, NTPDase2 (ectonucleoside triphosphate diphosphohydrolase 2) (Homo sapiens, UniProt Q9Y5L3); experiment: Stability assessed as human NTPDase2-mediated compound hydrolysis; format: ADME; conditions: human NTPDase2 enzyme, read-out: Drug degradation; summary of the method: as §1
T4 sequence (Q9Y5L3 whole entry): T3 sequence (whole entry)

[6] = biological target: T5, Ectonucleotide pyrophosphatase/phosphodiesterase family member 1 (Homo sapiens) (UniProt P22413); experiment: Inhibition of human NPP1 using pNP-TMP substrate relative to control; conditions: concentration not given here
T5 sequence (whole entry): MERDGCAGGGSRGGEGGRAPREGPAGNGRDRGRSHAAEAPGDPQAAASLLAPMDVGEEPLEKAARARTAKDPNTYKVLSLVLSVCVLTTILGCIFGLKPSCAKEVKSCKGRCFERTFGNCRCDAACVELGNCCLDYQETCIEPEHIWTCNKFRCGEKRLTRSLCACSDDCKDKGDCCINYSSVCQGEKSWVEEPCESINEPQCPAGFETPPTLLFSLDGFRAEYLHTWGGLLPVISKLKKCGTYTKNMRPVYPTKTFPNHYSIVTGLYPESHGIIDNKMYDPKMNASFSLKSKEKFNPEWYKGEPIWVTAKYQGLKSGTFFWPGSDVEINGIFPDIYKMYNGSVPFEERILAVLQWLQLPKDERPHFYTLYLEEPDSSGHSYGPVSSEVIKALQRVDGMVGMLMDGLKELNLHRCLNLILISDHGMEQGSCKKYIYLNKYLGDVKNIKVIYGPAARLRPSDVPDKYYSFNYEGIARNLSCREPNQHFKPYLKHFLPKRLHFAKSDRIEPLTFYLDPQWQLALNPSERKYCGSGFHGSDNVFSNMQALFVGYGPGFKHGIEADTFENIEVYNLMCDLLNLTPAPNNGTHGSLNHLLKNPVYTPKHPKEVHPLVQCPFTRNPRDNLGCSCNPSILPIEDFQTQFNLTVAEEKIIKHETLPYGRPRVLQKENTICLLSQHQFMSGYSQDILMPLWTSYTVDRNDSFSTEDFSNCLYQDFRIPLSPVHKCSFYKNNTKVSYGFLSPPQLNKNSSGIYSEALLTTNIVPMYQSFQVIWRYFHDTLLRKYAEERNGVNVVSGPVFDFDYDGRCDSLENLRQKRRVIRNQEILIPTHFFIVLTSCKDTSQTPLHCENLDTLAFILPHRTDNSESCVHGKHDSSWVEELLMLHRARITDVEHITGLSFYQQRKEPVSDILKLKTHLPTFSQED
Summary of the method: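 Extract of COS-7 cells transfected with human NPP1, preincubated 3 min at 37 °C in 1 mM CaCl2, 140 mM NaCl, 5 mM KCl, 50 mM Tris pH 8.5; started with 100 μM pNP-TMP, compound 100 μM; p-nitrophenol read at 410 nm after 15 min; activity without compound = 100%; mean ± SD, three experiments in triplicate.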

[7] = biological target: T6, Ectonucleoside triphosphate diphosphohydrolase 2 (Homo sapiens, UniProt Q9Y5L3); experiment: Inhibition of recombinant human NTPDase2 transfected in COS-7 cells using ATP substrate; format: cell-based
T6 sequence (Q9Y5L3 whole entry): T3 sequence (whole entry)

[8] = biological target: 5'-nucleotidase (Homo sapiens) (UniProt P21589); experiment: Inhibition of AMPase activity of human ecto-5'-nucleotidase using AMP substrate relative to control; conditions: concentration not given here
Summary of the method: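 Human ecto-5′-nucleotidase in protein extracts of transfected COS-7 cells; 3 min preincubation at 37 °C in 5 mM CaCl2/80 mM Tris pH 7.4 (or Tris-Ringer); started with 100 μM AMP, compound also 100 μM; stopped after 15 min with malachite green, Pi read at 630 nm; activity without compound set as 100%; mean ± SD, three experiments in triplicate.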

5'-nucleotidase (Homo sapiens), sequence (P21589 whole entry): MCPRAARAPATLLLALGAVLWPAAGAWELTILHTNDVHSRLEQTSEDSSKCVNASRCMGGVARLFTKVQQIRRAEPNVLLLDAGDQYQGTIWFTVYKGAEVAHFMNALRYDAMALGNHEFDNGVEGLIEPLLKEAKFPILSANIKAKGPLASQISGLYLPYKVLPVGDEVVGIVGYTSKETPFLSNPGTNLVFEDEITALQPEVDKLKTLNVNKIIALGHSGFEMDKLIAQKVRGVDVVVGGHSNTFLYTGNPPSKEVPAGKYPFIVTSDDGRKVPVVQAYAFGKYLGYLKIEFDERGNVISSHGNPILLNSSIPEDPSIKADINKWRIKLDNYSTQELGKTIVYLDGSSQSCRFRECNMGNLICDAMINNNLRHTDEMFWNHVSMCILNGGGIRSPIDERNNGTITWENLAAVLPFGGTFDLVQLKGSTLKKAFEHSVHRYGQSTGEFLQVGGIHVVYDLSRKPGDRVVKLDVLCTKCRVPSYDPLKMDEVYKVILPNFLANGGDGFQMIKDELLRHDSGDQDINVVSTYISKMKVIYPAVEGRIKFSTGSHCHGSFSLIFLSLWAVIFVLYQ

O=P(O)(O)OC[C@H]1O[C@@H](n2cnc3c(N(Cc4ccccc4)Cc4ccccc4)ncnc32)[C@H](O)[C@@H]1O
metabolised [1]: 6% | metabolised [2]: 10% | inhibition [3]: 10% | metabolised [4]: 5% | metabolised [5]: 3%

CNc1ncnc2c1ncn2[C@@H]1O[C@H](COP(=O)(O)OP(=O)(O)OP(=O)(O)O)[C@@H](O)[C@H]1O
metabolised [1]: 87% | metabolised [5]: 77%

CCCCCCSc1nc(N)c2ncn([C@@H]3O[C@H](COP(=O)(O)OP(=O)(O)CP(=O)(O)O)[C@@H](O)[C@H]3O)c2n1
metabolised [1]: 2.3% | inhibition [6]: > 50% | IC50 [7]: 40 µM | Ki [7]: 21 µM | metabolised [2]: 0.8% | inhibition [3]: 70% | inhibition [8]: 10% | metabolised [5]: 2.8%

CN(C)c1ncnc2c1ncn2[C@@H]1O[C@H](COP(=O)(O)OP(=O)(O)OP(=O)(O)O)[C@@H](O)[C@H]1O
metabolised [1]: 74% | metabolised [5]: 73%

CCCCCCSc1nc(N)c2nnn([C@@H]3O[C@H](COP(=O)(O)OP(=O)(O)OP(=O)(O)O)[C@@H](O)[C@H]3O)c2n1
metabolised [1]: 44% | metabolised [5]: 11.5%

Nc1ncnc2c1nnn2[C@@H]1O[C@H](COP(=O)(O)OP(=O)(O)OP(=O)(O)O)[C@@H](O)[C@H]1O
metabolised [1]: 73% | metabolised [5]: 38.5%

O=P(O)(O)OP(=O)(O)OP(=O)(O)OC[C@H]1O[C@@H](n2cnc3c(N(Cc4ccccc4)Cc4ccccc4)ncnc32)[C@H](O)[C@@H]1O
metabolised [1]: 14% | metabolised [2]: 8% | inhibition [3]: 0% | metabolised [4]: 13% | metabolised [5]: 3%

CN(C)c1ncnc2c1ncn2[C@@H]1O[C@H](COP(=O)(O)O)[C@@H](O)[C@H]1O
metabolised [1]: 0% | metabolised [2]: 4% | metabolised [4]: 2% | metabolised [5]: 0%

CCN(CC)c1ncnc2c1ncn2[C@@H]1O[C@H](COP(=O)(O)OP(=O)(O)OP(=O)(O)O)[C@@H](O)[C@H]1O
metabolised [1]: 22% | metabolised [2]: 2% | inhibition [3]: 42% | metabolised [4]: 20% | metabolised [5]: 0%
